Measurements published in ChEMBL document CHEMBL1177718, “Phosphoramidate ProTides of 2'-C-methylguanosine as highly potent inhibitors of hepatitis C virus. Study of their in vitro and in vivo properties” (J Med Chem, 2010).
pEC50: −log10 of the molar value.

What was measured:
[1] = test system: Hepatitis C virus; test: Antiviral activity against HCV1b infected in human HuH7 cells assessed as inhibition of viral replication after 48 hrs by luciferase reporter gene assay; assay type: functional, organism-based, Hepacivirus hominis; details: genotype 1b, Huh-7, 48 h
Procedure, shortened: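 Huh7 cells carrying genotype 1b bicistronic subgenomic replicon, seeded 2 × 10⁴/well without G-418; compounds added 18-24 h later, 48 h exposure; 3× or 4× serial dilutions over 0.0001-10 μM in triplicate/quadruplicate; Renilla luciferase read-out versus untreated cells; EC₅₀ by four-parameter sigmoidal nonlinear regression; at least three independent assays.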

[2] = Cmax in ICR mouse plasma at 50 mg/kg, po by LC-MS/MS analysis; assay type: ADME, organism-based; set-up: dose 50 mg/kg, route oral
[3] = Cytotoxicity against human HuH7 cells after 72 hrs by celltiter-glo assay; assay type: cell-based, Huh-7
Procedure, shortened: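 Replicon 1b Huh7 cells seeded 2 × 10⁴/well; after 24 h, 11 serial 2× dilutions from 100 μM (three repeats each) with no-compound control; 72 h at 37 °C, CO₂, log-phase growth; viability by CellTiter-Glo luminescence; CC₅₀ = concentration giving 50% signal.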

[4] = test system: Liver; test: Dose normalized AUC in ICR mouse liver at 50 mg/kg, po by LC-MS/MS analysis; assay type: ADME, organism-based; set-up: dose 50 mg/kg, route oral; details: in vivo
[5] = test system: Plasma; test: Dose normalized AUC in ICR mouse plasma at 50 mg/kg, po by LC-MS/MS analysis; assay type: ADME, organism-based; set-up: dose 50 mg/kg, route oral; details: in vivo
[6] = Metabolic stability in mouse plasma assessed as compound remaining at 1 ug/ml after 30 mins; assay type: ADME, cell-free; details: read-out: Stability
[7] = Metabolic stability in dog plasma assessed as compound remaining at 1 ug/ml after 30 mins; assay type: ADME, cell-free, Canis lupus familiaris; details: read-out: Stability
Procedure, shortened: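 Duplicate incubations; compound at final 1 μg/mL in plasma preincubated and kept at […]; samples taken at 30 or 240 min, quenched with ice-cold acetonitrile, centrifuged, supernatant diluted with water; parent quantified by LC-MS/MS (Polar-RP column, formic acid water/acetonitrile gradient, positive ion mode); % remaining reported.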

[8] = test system: Liver; test: AUC (0 to 6 hrs) in ICR mouse liver at 50 mg/kg, po by LC-MS/MS analysis; assay type: ADME, organism-based; set-up: time < 6 hr, dose 50 mg/kg, route oral; details: in vivo
[9] = species: Homo sapiens; test: Metabolic stability in human plasma assessed as compound remaining at 1 ug/ml after 30 mins
[10] = Metabolic stability in cynomolgus monkey intestine S9 fraction assessed as compound remaining at 10 uM after 60 mins by HPLC analysis in absence of NADP; assay type: ADME, tissue-based, Macaca fascicularis; details: read-out: Stability
Procedure, shortened: (§1)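 Liver or intestinal S9 at final 1 mg/mL in 50 mM potassium phosphate, with or without NADPH-regenerating system (1.3 mM NADP, 3.3 mM glucose-6-phosphate, 0.4 U/mL G6PDH, 3.3 mM MgCl₂); 10 min preincubation at 37 °C; compound at final 10 μM; samples at start and 60 min quenched in cold acetonitrile, centrifuged, HPLC; % parent remaining.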

[11] = Metabolic stability in rat intestine S9 fraction assessed as compound remaining at 10 uM after 60 mins by HPLC analysis in presence of NADP; assay type: ADME, tissue-based; details: read-out: Stability
Procedure, shortened: (§2)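 Rat liver or intestinal S9 at 1 mg/mL final in 50 mM potassium phosphate, with or without NADPH-regenerating system (final 1.3 mM NADP, 3.3 mM glucose-6-phosphate, 0.4 U/mL G6P dehydrogenase, 3.3 mM MgCl2). Preincubated 10 min at 37 °C with shaking, started with compound at 10 μM final. Samples taken at 0 and 60 min, quenched in cold acetonitrile, centrifuged, and parent disappearance measured by HPLC.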

[12] = Metabolic stability in cynomolgus monkey liver S9 fraction assessed as compound remaining at 10 uM after 60 mins by HPLC analysis in absence of NADP; assay type: ADME, subcellular, Macaca fascicularis; details: read-out: Stability; procedure, shortened: as §1
[13] = Metabolic stability in dog liver S9 fraction assessed as compound remaining at 10 uM after 60 mins by HPLC analysis in presence of NADP; assay type: ADME, subcellular, Canis lupus familiaris; details: read-out: Stability; procedure, shortened: as §1
[14] = Metabolic stability in human intestine S9 fraction assessed as compound remaining at 10 uM after 60 mins by HPLC analysis in absence of NADP; assay type: ADME, tissue-based; details: read-out: Stability; procedure, shortened: as §1
[15] = Metabolic stability in human liver S9 fraction assessed as compound remaining at 10 uM after 60 mins by HPLC analysis in presence of NADP; assay type: ADME, subcellular; details: read-out: Stability; procedure, shortened: as §1
[16] = Metabolic stability in cynomolgus monkey intestine S9 fraction assessed as compound remaining at 10 uM after 60 mins by HPLC analysis in presence of NADP; assay type: ADME, tissue-based, Macaca fascicularis; details: read-out: Stability; procedure, shortened: as §1
[17] = Metabolic stability in rat liver S9 fraction assessed as compound remaining at 10 uM after 60 mins by HPLC analysis in absence of NADP; assay type: ADME, subcellular; details: read-out: Stability; procedure, shortened: as §2
[18] = Metabolic stability in dog intestine S9 fraction assessed as compound remaining at 10 uM after 60 mins by HPLC analysis in absence of NADP; assay type: ADME, tissue-based, Canis lupus familiaris; details: read-out: Stability; procedure, shortened: as §1
[19] = Metabolic stability in human intestine S9 fraction assessed as compound remaining at 10 uM after 60 mins by HPLC analysis in presence of NADP; assay type: ADME, tissue-based; details: read-out: Stability; procedure, shortened: as §1
[20] = Metabolic stability in dog intestine S9 fraction assessed as compound remaining at 10 uM after 60 mins by HPLC analysis in presence of NADP; assay type: ADME, tissue-based, Canis lupus familiaris; details: read-out: Stability; procedure, shortened: as §1
[21] = Metabolic stability in rat liver S9 fraction assessed as compound remaining at 10 uM after 60 mins by HPLC analysis in presence of NADP; assay type: ADME, subcellular; details: read-out: Stability; procedure, shortened: as §2
[22] = Metabolic stability in human liver S9 fraction assessed as compound remaining at 10 uM after 60 mins by HPLC analysis in absence of NADP; assay type: ADME, subcellular; details: read-out: Stability; procedure, shortened: as §1
[23] = Metabolic stability in cynomolgus monkey liver S9 fraction assessed as compound remaining at 10 uM after 60 mins by HPLC analysis in presence of NADP; assay type: ADME, subcellular, Macaca fascicularis; details: read-out: Stability; procedure, shortened: as §1
[24] = Metabolic stability in dog liver S9 fraction assessed as compound remaining at 10 uM after 60 mins by HPLC analysis in absence of NADP; assay type: ADME, subcellular, Canis lupus familiaris; details: read-out: Stability; procedure, shortened: as §1
[25] = Metabolic stability in rat intestine S9 fraction assessed as compound remaining at 10 uM after 60 mins by HPLC analysis in absence of NADP; assay type: ADME, tissue-based; details: read-out: Stability; procedure, shortened: as §2

Row | pEC50 [1] | Cmax [2] [µg/mL] | AUC [4] [ng·h/g] | AUC [5] [µg·h/mL] | remaining at 0.5 h, 1 ug/ml [6] [%] | remaining at 0.5 h, 1 ug/ml [7] [%] | AUC [8] [ng·h/g] | remaining at 0.5 h, 1 ug/ml [9] [%] | remaining at 1 h, 10 µM [13] [%] | remaining at 1 h, 10 µM [14] [%] | remaining at 1 h, 10 µM [15] [%] | remaining at 1 h, 10 µM [18] [%] | remaining at 1 h, 10 µM [19] [%] | remaining at 1 h, 10 µM [20] [%] | remaining at 1 h, 10 µM [22] [%] | remaining at 1 h, 10 µM [24] [%] | SMILES | CC50 at 72 h [3] [µM] | further results
1 | 6.37 | 0.518 | 18 | 0.049 | 69 | 100 | 880 | 77 |  |  |  |  |  |  |  |  | CC(C)[C@H](NP(=O)(OC[C@H]1O[C@@H](n2cnc3c(=O)[nH]c(N)nc32)[C@](C)(O)[C@@H]1O)Oc1cccc2ccccc12)C(=O)OCc1ccccc1Cl (some centres not stated) | > 100 | 
2 | 6.77 |  |  |  | 14 |  |  |  | 81 | 85 | 27 | 68 | 65 | 66 | 41 | 91 | CC(C)OC(=O)[C@H](C)NP(=O)(OC[C@H]1O[C@@H](n2cnc3c(=O)[nH]c(N)nc32)[C@](C)(O)[C@@H]1O)Oc1cccc2ccccc12 (some centres not stated) | > 100 | remaining at 1 h, 10 µM [10]: 87%; remaining at 1 h, 10 µM [11]: 77%; remaining at 1 h, 10 µM [12]: 86%; remaining at 1 h, 10 µM [16]: 48%; remaining at 1 h, 10 µM [17]: 28%; remaining at 1 h, 10 µM [21]: 25%; remaining at 1 h, 10 µM [23]: 0%; remaining at 1 h, 10 µM [25]: 76%
3 | 6.21 | 0.339 | 18 | 0.088 | 94 | 89 | 920 | 95 |  |  |  |  |  |  |  |  | CC(C)[C@H](NP(=O)(OC[C@H]1O[C@@H](n2cnc3c(=O)[nH]c(N)nc32)[C@](C)(O)[C@@H]1O)Oc1cccc2ccccc12)C(=O)OCc1ccc(Cl)cc1 (some centres not stated) |  | 
4 | 6.77 |  |  |  | 0.7 |  |  |  | 33 | 23 | 14 | 27 | 24 | 23 | 29 | 28 | C[C@H](NP(=O)(OC[C@H]1O[C@@H](n2cnc3c(=O)[nH]c(N)nc32)[C@](C)(O)[C@@H]1O)Oc1ccc2ccccc2c1)C(=O)OCc1ccccc1 (some centres not stated) | > 50 | 
